Bioassay records as filed in PubChem.
Shown are actives, neighbours in structure and some others; about 3.7% of the full set was active somewhere.
Kir21 inh: Kir2.1 (mouse) channel inhibition. hit rate 0.85% among 310,000. B-score at 10 µM. HEK293-Kir2.1, FluxOR thallium flux fluorescence; stronger effect = lower value. P35561;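 active = fluorescence ratio B-score at or below minus 3 SD of library scores, with starting-brightness B-score within 2 SD, cut at about -4.2 in these data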;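 also: channel flux triggered by added potassium and thallium sulfate stimulus; B-score of peak minus minimum fluorescence over baseline after thallium stimulus; more negative B-score means stronger Kir2.1 block with less thallium influx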
KCNK9 block: blocks the human KCNK9 two-pore domain potassium channel; HEK293 KCNK9, FluxOR thallium flux fluorescence; stronger effect = lower value; B-score at 10 µM; hit rate 1.2% among 310,000;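 active = ratio B-score over 3 SD below the library mean, with starting fluorescence within 5 SD of its mean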;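 also: negative B-score means less thallium flux so channel inhibition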
Target sequence (Q9NPC2 whole entry, looked up, the tested form may be a part): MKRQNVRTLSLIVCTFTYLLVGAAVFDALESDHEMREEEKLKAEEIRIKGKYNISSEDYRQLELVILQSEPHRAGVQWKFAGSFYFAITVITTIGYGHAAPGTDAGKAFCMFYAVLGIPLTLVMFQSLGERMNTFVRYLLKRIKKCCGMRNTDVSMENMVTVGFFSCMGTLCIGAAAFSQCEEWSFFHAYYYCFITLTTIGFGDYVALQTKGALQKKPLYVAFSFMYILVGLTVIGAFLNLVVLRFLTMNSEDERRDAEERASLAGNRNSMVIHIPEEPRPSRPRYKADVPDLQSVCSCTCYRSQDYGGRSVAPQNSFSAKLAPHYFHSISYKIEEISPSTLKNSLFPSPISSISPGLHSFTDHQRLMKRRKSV
KCNK3 block: human KCNK3 channel inhibition, primary screen; CHO-KCNK3 thallium flux, FluxOR fluorescence; stronger effect = lower value; O14649; hit rate 0.84% among 340,000; B-score at 10 µM;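 active = B-score under library mean minus 4 SD, starting fluorescence ratio at most library mean plus 5 SD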;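 also: more negative B-score means stronger inhibition of thallium flux through KCNK3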
hERG protect: compounds protecting human hERG from proarrhythmic drug block. Q12809. AID 1511. CHO-hERG, FluxOR thallium flux, dofetilide IC70 present. activation (rescue from dofetilide block), less the hit threshold, % at 10 µM. hit rate 0.51% among 310,000;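 active = activation above the mean of controls blocked by dofetilide plus 5 SD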;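 also: thallium influx through hERG after potassium depolarization seen as dye fluorescence rise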
KCNQ1 pot: potentiates or activates the human KCNQ1 potassium channel; CHO-K1 KCNQ1, thallium flux FluxOR fluorescence; stronger effect = higher value; B-score at 10 µM; hit rate 0.35% among 310,000; AID 2648;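 active = fluorescence ratio B-score, a plate-corrected score, at least three library SD, with initial intensity B-score within 5 SD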
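Material: CHO-K1 cells stably expressing KCNQ1. Medium: assay buffer for compound exposure, DMSO matched across wells. Reagent: K+/Tl+ depolarizing stimulus. Compound dosing: single-concentration screen. Times: 37 °C overnight plating, 90-min dark dye load, 20-min compound pretreatment. Technique: FluxOR Tl+ flux fluorescence.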
KCNQ1 inh: human KCNQ1 channel inhibition | P51787 | hit rate 1.3% among 310,000 | B-score at 10 µM | CHO-K1 KCNQ1, FluxOR thallium flux fluorescence; stronger effect = higher value;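 active = compounds whose thallium flux B-score, printed positive for inhibition, exceeds three library SD while starting fluorescence stays within three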;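 also: channel opened by potassium depolarization with thallium stimulus after 20 min compound exposure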
KCNK9 inh conf: confirmation of human KCNK9 potassium channel inhibitors | shares compounds with KCNK9 block | HEK293 KCNK9 cells, FluxOR thallium flux fluorescence | inhibition, % at 10 µM | hit rate 43% among 4,900 | AID 492992;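 active = thallium signal inhibited by more than 5 SD of the compound-free buffer control wells, on both duplicate plates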
Kir21 sel: mouse Kir2.1 off-target activity of KCNK9 modulators. shares compounds with KCNK9 block. inhibition, % at 10 µM. hit rate 4% among 4,900. Kir2.1 cells, FluxOR thallium flux fluorescence;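 active = thallium signal drop more than 5 SD beyond the mean of the no-compound control wells, seen in both duplicate plates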;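 also: signal is fluorescence rise after thallium addition divided by baseline fluorescence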
KCNK9 uninduced: second check of KCNK9 modulator effects in non-induced HEK293 cells. shares compounds with KCNK9 block. FluxOR thallium flux. inhibition, % at 10 µM. hit rate 40% among 4,900;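 active = thallium signal drop beyond 5 SD of the untreated control mean, on both duplicate plates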
KCNK3 confirm: confirmation of human KCNK3 two-pore domain potassium channel inhibitors | hit rate 99% among 2,400 | shares compounds with KCNK3 block | CHO-KCNK3 thallium flux, FluxOR fluorescence; 0% buffer, 100% carvedilol maximal block | AID 651638 | ratio percent of control, % at 10 µM;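 active = ratio percent of control, averaged over triplicates, above buffer control mean plus 5 SD, cut at about 64% in these data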;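 also: ratio is the fluorescence rise from min to max over baseline after thallium stimulus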
KCNK3 noninduced: KCNK3 inhibitor counter-screen hit in non-induced cells; shares compounds with KCNK3 block; non-induced KCNK3 parental cells, FluxOR thallium flux; stronger effect = lower value; thallium flux ratio (lower = more inhibition) at 10 µM; hit rate 40% among 2,400;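 active = thallium flux ratio, averaged over three wells, more than 5 SD below the buffer control mean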;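 also: host cells are CHO cells without KCNK3 induction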
A number is an active result; – = inactive; · = not tested or not shown.

SMILES | Kir21 inh | KCNK9 block | KCNK3 block | hERG protect | KCNQ1 pot | KCNQ1 inh | KCNK9 inh conf | Kir21 sel | KCNK9 uninduced | KCNK3 confirm | KCNK3 noninduced
Cc1c(NC(=S)N2CCN(c3ccc(F)cc3)CC2)c(=O)n(-c2ccccc2)n1C | – | – | – | – | – | – | · | · | · | · | ·
Cc1sc2nc(C3CC3)nc(N3CCN(C(=O)c4ccccc4F)CC3)c2c1C | – | -13.1 | -11.7 | – | – | – | – | – | 28.5% | 114.3 | 0.138
Cc1ccc(C)n1-n1c(C)nc2sc(-c3ccccc3)cc2c1=O | – | – | – | – | – | – | – | – | – | · | ·
Cn1c2ccccc2c(=O)c2c(=O)n(-c3ccccc3)c(-c3ccc(C(C)(C)C)cc3)nc21 | – | -12 | -8.9 | – | – | – | 34% | – | – | 130 | 0.099
CCCCC(=O)Nc1cccc(-c2csc(-c3ccccc3)n2)c1 | – | -10 | -10 | – | – | 9 | 50% | – | 30% | 125 | 0.15
CC(=O)Nc1ccc(NC(=O)CN2CCN(c3cccc(C(F)(F)F)c3)CC2)cc1 | – | – | – | – | – | – | · | · | · | · | ·
CCN(CC)C(=O)Oc1ccc2oc(=O)cc(-c3cc4cccc(OC)c4o3)c2c1 | – | -18.2 | -9.96 | – | – | – | 80.0% | – | 34.0% | 104.3 | –
CCOC(=O)C1(Cc2cccc(OC)c2)CCN(Cc2cccn2-c2nccs2)CC1 | – | – | – | – | – | – | · | · | · | · | ·
CCN(C(=O)c1c(-c2ccccc2Cl)noc1C)C1CCCCC1 | – | -9.08 | -11.9 | – | – | – | 49.5% | – | 33.0% | 107.3 | –
Cc1cc(C)n2nc(C(=O)OCC(=O)Nc3ccc4c(c3)OCCO4)nc2n1 | · | · | – | · | · | · | · | · | · | · | ·
CCC(C)(C(=O)NC1CCCCC1)N(CC1CCCO1)C(=O)Cc1cccs1 (stereo not drawn) | – | – | – | – | – | – | · | · | · | · | ·
CCOc1ccc(OCCOCCOc2c(Cl)cccc2Cl)cc1 | – | – | – | – | – | – | · | · | · | · | ·
COc1ccc(-c2cc(C(F)(F)F)nc(SCc3cccc(C(=O)O)c3)n2)cc1 | – | – | – | – | – | – | – | – | – | · | ·
Cc1c(C(=O)Nc2ccc(F)cc2)sc2ncn(CC(=O)N3CCCCC3)c(=O)c12 | – | – | – | – | – | – | · | · | · | · | ·
Cc1cc(C)c2nc(NNC(=O)c3ccc(S(=O)(=O)N4CCCC(C)C4)cc3)sc2c1 (stereo not drawn) | – | – | – | – | – | – | – | – | – | · | ·
O=C(NC(Cc1ccccc1)C(=O)O)/C(=C\c1ccccc1)NC(=O)c1ccc(Br)o1 (stereo not drawn) | – | – | – | – | – | – | · | · | · | · | ·
S=c1[nH]nc(Cc2ccc(Cl)cc2)o1 | – | – | – | – | – | – | · | · | · | · | ·
Cc1ccc(S(=O)(=O)CCC(=O)NNC(=O)CN(C)S(=O)(=O)c2ccc(C)cc2)cc1 | · | · | – | · | · | · | · | · | · | · | ·
Cc1cc(Cl)ccc1C(=O)C1CCCN(C(=O)c2ccsc2)C1 (stereo not drawn) | – | – | – | – | – | – | – | – | – | · | ·
Cc1ccc(CN2CCCN(Cc3c(F)cccc3Cl)S2(=O)=O)cc1 | – | -14 | -10 | – | – | – | 60% | – | 43% | 113 | –
Cc1cc(C(=O)CSc2nc3ccc(Cl)cc3[nH]2)c(C)n1Cc1ccco1 | – | – | -9.7 | – | – | – | – | – | – | 93.7 | –
O=C(Nc1ccc(Br)cc1)/C(=C/c1cccc([N+](=O)[O-])c1)NC(=O)C1CCCCC1 | – | -9.7 | -9.4 | – | – | – | 50% | – | 34% | 107 | 0.15
Cc1cc(/C=N/n2cnnc2)c(C)n1-c1ccc(Cl)cc1 | – | – | – | – | – | – | · | · | · | · | ·
CN1CCc2c(OCc3ccc(F)cc3)cccc2C1=O | – | – | – | – | – | – | · | · | · | · | ·
